Assay results: ChEMBL document CHEMBL2010670, “Discovery of a clinical stage multi-kinase inhibitor sodium (E)-2-{2-methoxy-5-[(2',4',6'-trimethoxystyrylsulfonyl)methyl]phenylamino}acetate (ON 01910.Na): synthesis, structure-activity relationship, and biological activity” (J Med Chem, 2011)

Experiments:
Assay type in all cases: functional, cell-based
K562 = experiment: Cytotoxicity against human K562 cells after 96 hrs by trypan blue exclusion assay; conditions: Homo sapiens, K562, 96 h
Procedure, shortened: (§1)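 Cells grown in DMEM or RPMI with 10% FBS and penicillin-streptomycin, seeded at 1.0 × 10⁵ cells/mL/well in 6-well dishes. Compound added at a range of concentrations 24 h after seeding. Viable cells counted by trypan blue exclusion from duplicate wells after 96 h of exposure; dose-response end point.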

DU-145 = experiment: Cytotoxicity against human DU145 cells after 96 hrs by trypan blue exclusion assay; conditions: Homo sapiens, DU-145, 96 h; procedure, shortened: as §1
[1] = Cytotoxicity against multidrug-resistant human MES-SA/Dx5 cells assessed as cell viability after 96 hrs by trypan blue exclusion; conditions: MES-SA/Dx5, 96 h
Procedure, shortened: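 Cells grown in DMEM or RPMI with 10% FBS and 1 unit/mL penicillin-streptomycin, seeded at 1.0 × 10⁵ cells/mL/well in 6-well dishes; compound added 24 h later at various concentrations. After 96 h of treatment, viable cells counted by trypan blue exclusion in duplicate wells; dose-response end point.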

[2] = Cytotoxicity against human MES-SA cells assessed as cell viability after 96 hrs by trypan blue exclusion; procedure, shortened: as §1

SMILES	IC50 (K562) [µM]	IC50 (DU-145) [µM]	IC50 [1] [µM]	IC50 [2] [µM]
COC(=O)C(C)(C)Nc1cc(CS(=O)(=O)/C=C/c2c(OC)cc(OC)cc2OC)ccc1OC	0.8	2.5		
COc1cc(OC)c(/C=C/S(=O)(=O)Cc2ccc(Cl)cc2N)c(OC)c1	2.5	2.5		
COc1cc(OC)c(/C=C/SCc2ccc(OC)c([N+](=O)[O-])c2)c(OC)c1	5	5		
COc1cc(OC)c(/C=C/S(=O)(=O)Cc2ccc(OC)c(NCC(=O)O)c2)c(OC)c1 [RIGOSERTIB]	0.0075	0.075		
COC(=O)C(Nc1cc(CS(=O)(=O)/C=C/c2c(OC)cc(OC)cc2OC)ccc1OC)c1ccc(F)cc1 (centres undefined)	0.8	0.3		
COc1cc(OC)c(/C=C/S(=O)(=O)Cc2ccc(OC)c(NC(C(=O)O)c3ccc(Br)cc3)c2)c(OC)c1 (centres undefined)	0.2	0.3		
COc1ccc(/C=C/S(=O)(=O)Cc2ccc(OC)c(N)c2)cc1	2.5	2.5		
COc1ccc(CS(=O)(=O)/C=C/c2c(OC)cccc2OC)c([N+](=O)[O-])c1	50	50		
COc1ccc(CS(=O)(=O)/C=C/c2c(F)cc(F)cc2F)cc1N	0.8	2		
COc1cc(OC)c(/C=C/S(=O)(=O)Cc2cc(N)ccc2OC)c(OC)c1	7.5	7.5		
COc1cc(OC)c(/C=C/S(=O)(=O)Cc2ccc(OC)c(NC(F)(F)C(=O)O)c2)c(OC)c1	0.15	0.15		
COc1cc(OC)c(/C=C/S(=O)(=O)Cc2ccc(OC)c(NCCC(=O)O)c2)c(OC)c1	5	5		
COc1cc(OC)c(/C=C/S(=O)(=O)Cc2ccc(OC)cc2[N+](=O)[O-])c(OC)c1	20	20		
COc1cc(OC)c(/C=C/S(=O)(=O)Cc2ccc(OC)c(NC(C(=O)O)C(F)(F)F)c2)c(OC)c1 (centres undefined)	0.075	0.02		
COC(=O)CNc1cc(CS(=O)(=O)/C=C/c2cc(OC)c(OC)c(OC)c2)ccc1OC	30	75		
COc1cc(OC)c(/C=C/S(=O)(=O)Cc2ccc(OC)c(NC(C(=O)O)c3ccc(Cl)cc3)c2)c(OC)c1 (centres undefined)	0.25	0.4		
COc1ccc(CS(=O)(=O)/C=C/c2c(OC)cccc2OC)cc1[N+](=O)[O-]	20	20		
COC(=O)C(Nc1cc(CS(=O)(=O)/C=C/c2c(OC)cc(OC)cc2OC)ccc1OC)C(F)(F)F (centres undefined)	0.25	0.25		
COc1cc(OC)c(/C=C/S(=O)(=O)Cc2ccc(Br)c([N+](=O)[O-])c2)c(OC)c1	25	25		

SMILES	IC50 (K562) [µM]	IC50 (DU-145) [µM]	IC50 [1] [µM]	IC50 [2] [µM]
COc1cc(OC)c(/C=C/S(=O)(=O)Cc2ccc(OC)c([N+](=O)[O-])c2)c(OC)c1	2.5	2.5		
COc1ccc(CS(=O)(=O)/C=C/c2c(OC)cccc2OC)c(N)c1	0.75	0.75		
COc1ccc(CS(=O)(=O)/C=C/c2c(OC)cc(O)cc2OC)cc1N	0.3	0.2		
COc1cc(OC)c(/C=C/S(=O)(=O)Cc2ccc(Cl)c(N)c2)c(OC)c1	0.01	0.01		
COc1cc(OC)c(/C=C/S(=O)(=O)Cc2ccc(OC)c(NC(C(=O)O)c3ccccc3)c2)c(OC)c1 (centres undefined)	0.015	0.02		
COc1cc(OC)c(/C=C/S(=O)(=O)Cc2ccc(OC)c(NC(C)(C)C(=O)O)c2)c(OC)c1	0.0075	0.15		
COC(=O)CCNc1cc(CS(=O)(=O)/C=C/c2c(OC)cc(OC)cc2OC)ccc1OC	1	1.5		
COc1cc(OC)c(/C=C/S(=O)(=O)Cc2ccc(OC)c(N[C@@H](C)C(=O)O)c2)c(OC)c1	0.015	0.025		
COC(=O)C(Nc1cc(CS(=O)(=O)/C=C/c2c(OC)cc(OC)cc2OC)ccc1OC)c1ccc(Cl)cc1 (centres undefined)	0.2	0.4		
COc1ccc(CS(=O)(=O)/C=C/c2cc(OC)c(OC)c(OC)c2)cc1NCC(=O)O	3	5		
COc1cc(OC)c(/C=C/[S+]([O-])Cc2ccc(OC)c(N)c2)c(OC)c1 (centres undefined)	0.02	0.04		
COC(=O)[C@H](C)Nc1cc(CS(=O)(=O)/C=C/c2c(OC)cc(OC)cc2OC)ccc1OC	0.2	0.75		
COc1ccc(/C=C/S(=O)(=O)Cc2ccc(OC)c(N)c2)c(OC)c1	0.5	0.5		
COc1ccc(C(Nc2cc(CS(=O)(=O)/C=C/c3c(OC)cc(OC)cc3OC)ccc2OC)C(=O)O)cc1 (centres undefined)	0.015	0.1		
COc1ccc(N)cc1CS(=O)(=O)/C=C/c1c(OC)cccc1OC	25	25		
COc1cc(OC)c(/C=C/S(=O)(=O)Cc2ccc(Br)c(N)c2)c(OC)c1	0.75	0.75		
COc1ccc(/C=C/S(=O)(=O)Cc2ccc(OC)c([N+](=O)[O-])c2)cc1	25	25		
COC(=O)C(Nc1cc(CS(=O)(=O)/C=C/c2c(OC)cc(OC)cc2OC)ccc1OC)c1ccc(Br)cc1 (centres undefined)	0.2	0.3		
COc1cc(OC)c(/C=C/S(=O)(=O)Cc2ccc(OC)c(NC(C(=O)O)c3ccc(F)cc3)c2)c(OC)c1 (centres undefined)	0.08	0.15		

SMILES	IC50 (K562) [µM]	IC50 (DU-145) [µM]	IC50 [1] [µM]	IC50 [2] [µM]
COc1cc(OC)c(/C=C/SCc2ccc(OC)c(N)c2)c(OC)c1	0.03	0.05		
COC(=O)C(Nc1cc(CS(=O)(=O)/C=C/c2c(OC)cc(OC)cc2OC)ccc1OC)c1ccccc1 (centres undefined)	0.03	0.075		
COc1ccc(CS(=O)(=O)/C=C/c2c(OC)cc(OCCCC(=O)O)cc2OC)cc1N	20	25		
COc1ccc(CS(=O)(=O)/C=C/c2cc(OC)c(OC)c(OC)c2)cc1N	0.25	3		
COc1cc(OC)c(/C=C/S(=O)(=O)Cc2ccc(F)c(N)c2)c(OC)c1	2.5	2.5		
COc1cc(OC)c(/C=C/S(=O)(=O)Cc2ccc(F)c([N+](=O)[O-])c2)c(OC)c1	25	25		
COc1ccccc1/C=C/S(=O)(=O)Cc1ccc(OC)c([N+](=O)[O-])c1	20	20		
COc1ccc(OC)c(/C=C/S(=O)(=O)Cc2ccc(OC)c(N)c2)c1	0.75	0.75		
COC(=O)CNc1cc(CS(=O)(=O)/C=C/c2c(OC)cc(OC)cc2OC)ccc1OC	0.1	0.1		
CC(=O)O[C@H]1C(=O)[C@@]2(C)[C@H]([C@H](OC(=O)c3ccccc3)[C@]3(O)C[C@H](OC(=O)[C@H](O)[C@@H](NC(=O)c4ccccc4)c4ccccc4)C(C)=C1C3(C)C)[C@]1(OC(C)=O)CO[C@@H]1C[C@@H]2O [PACLITAXEL]			0.75	0.004
COc1ccc(CS(=O)(=O)/C=C/c2c(OC)cc(O)cc2OC)cc1[N+](=O)[O-]	5	5		
COc1ccc(CS(=O)(=O)/C=C/c2cc(OC)c(OC)cc2OC)cc1N	0.25	0.25		
COc1ccc(CS(=O)(=O)/C=C/c2c(OC)cccc2OC)cc1N	0.05	0.05		
COC(=O)C(F)(F)Nc1cc(CS(=O)(=O)/C=C/c2c(OC)cc(OC)cc2OC)ccc1OC	0.25	0.25		
COc1ccc(CS(=O)(=O)/C=C/c2c(OC)cc(OC)cc2OC)c(N)c1	0.025	0.025		
COC(=O)C(Nc1cc(CS(=O)(=O)/C=C/c2c(OC)cc(OC)cc2OC)ccc1OC)c1ccc(OC)cc1 (centres undefined)	0.15	0.25		
COc1ccc(CS(=O)(=O)/C=C/c2ccccc2OC)cc1N	7.5	7.5		
COc1ccc(CS(=O)(=O)/C=C/c2cc(F)c(F)cc2F)cc1N	15	5		
COc1cc(OC)c(/C=C/[S+]([O-])Cc2ccc(OC)c([N+](=O)[O-])c2)c(OC)c1 (centres undefined)	15	15		
